Converted amounts (≈) assume the structure as drawn.
How the values were obtained:
Helicobacter pylori [1] = assay: Antibacterial activity against metronidazole-sensitive Helicobacter pylori assessed as inhibition zone diameter at 16 ug/disk after 3-5 days by paper disk diffusion assay; assay type: functional
How it was run: (§1)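 Filter paper disks (6 mm) loaded with compound in 40 μL methanol, dried, placed on Mueller–Hinton agar with 7% defibrinated horse blood pre-inoculated with H. pylori suspension (2 McFarland, 10⁷-10⁸ CFU/mL; 48 h cultures checked for coccoid forms); incubated microaerophilically (5% O2, 15% CO2, 80% N2) at 37 °C for 3–5 days; mean inhibition zone diameter (mm) of triplicates.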

Nannizzia gypsea = assay: Antifungal activity against Microsporum gypseum PTCC 5070 after […] by agar dilution method; assay type: functional
How it was run: (§2)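 Agar dilution on Sabouraud dextrose agar. Compound stocks in DMSO. Inocula about 10^5 CFU/mL from log-phase broth cultures. Plates run in triplicate at 30 °C: about 24–48 h for yeasts, about 72 h for moulds, about 168 h for dermatophytes. MIC is the lowest concentration with no visible growth on the plate.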

Aspergillus niger = assay: Antifungal activity against Aspergillus niger PTCC 5012 after 72 hrs by agar dilution method; assay type: functional; how it was run: as §2
Klebsiella pneumoniae = assay: Antibacterial activity against Klebsiella pneumoniae ATCC 10031 after 18 hrs by serial dilution method; assay type: functional; conditions: ATCC 10031, 18 h
How it was run: (§3)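 Agar dilution MIC. Compound stock diluted with water, then serially doubled in melted Mueller–Hinton agar to 64, 32, 16 and 8 µg/mL. Plates inoculated with 1-5 × 10^4 CFU and incubated 18 h at 37 °C. MIC is the lowest concentration giving no visible growth.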

Helicobacter pylori [2] = assay: Antibacterial activity against metronidazole-sensitive Helicobacter pylori assessed as inhibition zone diameter at 32 ug/disk after 3-5 days by paper disk diffusion assay; assay type: functional
How it was run: (§4)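 Filter-paper disk diffusion (6 mm disks), with the compound applied in 40 µL methanol and dried. Disks placed on Mueller–Hinton agar with 7% defibrinated horse blood, inoculated with 48 h H. pylori clinical-isolate suspension at 2 McFarland (10^7-10^8 CFU/mL). Incubated 3–5 days at 37 °C microaerophilically (5% O2, 15% CO2, 80% N2). Mean inhibition-zone diameter (mm) from triplicates.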

Escherichia coli = assay: Antibacterial activity against Escherichia coli ATCC 8739 after 18 hrs by serial dilution method; assay type: functional; conditions: ATCC 8739, 18 h; how it was run: as §3
Staphylococcus aureus = assay: Antibacterial activity against Staphylococcus aureus ATCC 6538P after 18 hrs by serial dilution method; assay type: functional; how it was run: as §3
Saccharomyces cerevisiae = assay: Antifungal activity against Saccharomyces cerevisiae PTCC 5177 after 72 hrs by agar dilution method; assay type: functional
Candida albicans = assay: Antifungal activity against Candida albicans PTCC 5027 after 72 hrs by agar dilution method; assay type: functional
[3] = system: Staphylococcus epidermidis; assay: Antibacterial activity against Staphylococcus epidermidis ATCC 12228 after 18 hrs by serial dilution method; assay type: functional; conditions: ATCC 12228, 18 h; how it was run: as §3
Helicobacter pylori [4] = assay: Antibacterial activity against metronidazole-sensitive Helicobacter pylori assessed as inhibition zone diameter at 8 ug/disk after 3-5 days by paper disk diffusion assay; assay type: functional; how it was run: as §4
Helicobacter pylori [5] = assay: Antibacterial activity against Helicobacter pylori isolate assessed as inhibition zone diameter at 4 ug/disk after 3-5 days by paper disk diffusion assay; assay type: functional; how it was run: as §4
Helicobacter pylori [6] = assay: Antibacterial activity against Helicobacter pylori isolate assessed as inhibition zone diameter at 0.5 ug/disk after 3-5 days by paper disk diffusion assay; assay type: functional; how it was run: as §4
Helicobacter pylori [7] = assay: Antibacterial activity against Helicobacter pylori isolate assessed as inhibition zone diameter at 16 ug/disk after 3-5 days by paper disk diffusion assay; assay type: functional; how it was run: as §4
Helicobacter pylori [8] = assay: Antibacterial activity against Helicobacter pylori isolate assessed as inhibition zone diameter at 2 ug/disk after 3-5 days by paper disk diffusion assay; assay type: functional; how it was run: as §4
Helicobacter pylori [9] = assay: Antibacterial activity against Helicobacter pylori isolate assessed as inhibition zone diameter at 8 ug/disk after 3-5 days by paper disk diffusion assay; assay type: functional; how it was run: as §4
Helicobacter pylori [10] = assay: Antibacterial activity against Helicobacter pylori isolate assessed as inhibition zone diameter at 1 ug/disk after 3-5 days by paper disk diffusion assay; assay type: functional; how it was run: as §4
[11] = Cytotoxicity against mouse NIH/3T3 cells after 72 hrs by MTT assay; assay type: cell-based; conditions: NIH3T3, 72 h
How it was run: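 NIH/3T3 mouse fibroblasts in exponential phase trypsinized and seeded at 5×10^4 cells/mL, then given serially diluted compound in triplicate and incubated 72 h. MTT (5 mg/mL solution) added for 1 h, formazan dissolved in DMSO, absorbance read at 492 nm. IC50 calculated from dose-response curves versus untreated controls, as mean ± SD of triplicates.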

Helicobacter pylori [12] = assay: Antibacterial activity against Helicobacter pylori isolate assessed as inhibition zone diameter at 32 ug/disk after 3-5 days by paper disk diffusion assay; assay type: functional; how it was run: as §4
Helicobacter pylori [13] = assay: Antibacterial activity against metronidazole-resistant Helicobacter pylori assessed as inhibition zone diameter at 8 ug/disk after 3-5 days by paper disk diffusion assay; assay type: functional; how it was run: as §1
Helicobacter pylori [14] = assay: Antibacterial activity against metronidazole-resistant Helicobacter pylori assessed as inhibition zone diameter at 16 ug/disk after 3-5 days by paper disk diffusion assay; assay type: functional; how it was run: as §1
Helicobacter pylori [15] = assay: Antibacterial activity against metronidazole-resistant Helicobacter pylori assessed as inhibition zone diameter at 32 ug/disk after 3-5 days by paper disk diffusion assay; assay type: functional; how it was run: as §1

Row | Compound | Activity (Helicobacter pylori [1]) | MIC (Nannizzia gypsea) | MIC (Aspergillus niger) | MIC (Klebsiella pneumoniae) | Activity (Helicobacter pylori [2]) | MIC (Escherichia coli) | MIC (Staphylococcus aureus) | MIC (Saccharomyces cerevisiae) | MIC (Candida albicans) | MIC [3] | Activity (Helicobacter pylori [4]) | Activity (Helicobacter pylori [15]) | further results
1 | CCSCCSc1nnc(-c2ccc([N+](=O)[O-])cc2)s1 | 16 mm | > 32 µg/mL | > 32 µg/mL | > 32 µg/mL | 20 mm | > 32 µg/mL | > 32 µg/mL | > 32 µg/mL | > 32 µg/mL | 32 µg/mL (≈ 97.7 µM) | 6 mm | – | –
2 | CCS(=O)(=O)CCSc1nnc(-c2ccc([N+](=O)[O-])s2)s1 | >50 mm | > 32 µg/mL | > 32 µg/mL | > 32 µg/mL | >50 mm | > 32 µg/mL | > 32 µg/mL | > 32 µg/mL | > 32 µg/mL | 32 µg/mL (≈ 87.6 µM) | >50 mm | – | Activity (Helicobacter pylori [5]): 37.5 mm; Activity (Helicobacter pylori [6]): 18.2 mm; Activity (Helicobacter pylori [7]): 46.7 mm; Activity (Helicobacter pylori [8]): 31.9 mm; Activity (Helicobacter pylori [9]): 44.2 mm; Activity (Helicobacter pylori [10]): 24.9 mm; IC50 [11]: 11.6 µg/mL (≈ 31.7 µM); Activity (Helicobacter pylori [12]): 47.6 mm
3 | CCSCCSc1nnc(-c2ncc([N+](=O)[O-])n2C)s1 | 37 mm | > 32 µg/mL | > 32 µg/mL | > 32 µg/mL | 48 mm | > 32 µg/mL | > 32 µg/mL | > 32 µg/mL | > 32 µg/mL | 32 µg/mL (≈ 96.5 µM) | 32 mm | 59 mm | Activity (Helicobacter pylori [13]): 35 mm; Activity (Helicobacter pylori [5]): 25.4 mm; Activity (Helicobacter pylori [6]): 12.2 mm; Activity (Helicobacter pylori [7]): 36.5 mm; Activity (Helicobacter pylori [8]): 19.5 mm; Activity (Helicobacter pylori [14]): 47 mm; Activity (Helicobacter pylori [9]): 31.7 mm; Activity (Helicobacter pylori [10]): 15 mm; IC50 [11]: 61.5 µg/mL (≈ 186 µM); Activity (Helicobacter pylori [12]): 42.6 mm
4 | CCS(=O)(=O)CCSc1nnc(-c2ccc([N+](=O)[O-])cc2)s1 | 24 mm | > 32 µg/mL | > 32 µg/mL | > 32 µg/mL | 30 mm | > 32 µg/mL | > 32 µg/mL | > 32 µg/mL | > 32 µg/mL | 32 µg/mL (≈ 89 µM) | 19 mm | 27 mm | –
5 | CCSCCSc1nnc(-c2cccc([N+](=O)[O-])c2)s1 | 6 mm | > 32 µg/mL | > 32 µg/mL | > 32 µg/mL | 9 mm | > 32 µg/mL | > 32 µg/mL | > 32 µg/mL | > 32 µg/mL | 32 µg/mL (≈ 97.7 µM) | 6 mm | – | –
6 | CCS(=O)(=O)CCSc1nnc(-c2ccccc2[N+](=O)[O-])s1 | 9 mm | > 32 µg/mL | > 32 µg/mL | > 32 µg/mL | 15 mm | > 32 µg/mL | > 32 µg/mL | > 32 µg/mL | > 32 µg/mL | 32 µg/mL (≈ 89 µM) | 6 mm | 13 mm | –
7 | CCS(=O)(=O)CCSc1nnc(-c2cccc([N+](=O)[O-])c2)s1 | 6 mm | > 32 µg/mL | > 32 µg/mL | > 32 µg/mL | 26 mm | > 32 µg/mL | > 32 µg/mL | > 32 µg/mL | > 32 µg/mL | 32 µg/mL (≈ 89 µM) | 6 mm | 25 mm | –

Source: ChEMBL document CHEMBL1143078, “Synthesis and anti-Helicobacter pylori activity of 5-(nitroaryl)-1,3,4-thiadiazoles with certain sulfur containing alkyl side chain” (Bioorg Med Chem Lett, 2008)
